CHO parental Ca: counter-screen for OX1R antagonists: effect in parental CHO cells; inhibition, % at 5.6 µM; parental CHO-K1, ATP-induced calcium, Fluo-8 fluorescence; actives 0.63% (n = 330,000);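 active means inhibition above that plate's mean sample inhibition plus 3 SD, cut at about 26% in these data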;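 further: 0% = ATP-challenged DMSO wells and 100% = DMSO wells without ATP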
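Material: parental CHO cells / Compound: single nominal dose of 5.6 µM per compound / Signal: Fluo-8 fluorescence / Replicates: singlicate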
TAAR1 ag: agonists of human TAAR1; Q96RJ0; CHO RD-HGA16 TAAR1, Fluo-8 calcium fluorescence; vehicle wells 0%, saturating PEA agonist 100%; activation, % at 3 µM; actives 0.99% (n = 360,000); AID 624467;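 active means activation above the mean activation of all test compounds in the run plus 3 SD, cut at about 38% in these data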
Target sequence (Q96RJ0 whole entry, looked up): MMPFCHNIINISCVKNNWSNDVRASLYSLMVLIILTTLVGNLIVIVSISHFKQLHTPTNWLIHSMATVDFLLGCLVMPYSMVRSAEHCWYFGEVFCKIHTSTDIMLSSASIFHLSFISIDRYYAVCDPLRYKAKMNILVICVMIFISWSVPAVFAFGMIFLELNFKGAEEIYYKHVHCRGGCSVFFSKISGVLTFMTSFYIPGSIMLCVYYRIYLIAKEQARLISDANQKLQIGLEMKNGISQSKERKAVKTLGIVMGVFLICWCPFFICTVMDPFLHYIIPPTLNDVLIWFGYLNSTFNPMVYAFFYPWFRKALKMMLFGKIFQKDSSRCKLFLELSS
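Signal – calcium-sensitive Fluo-8 signal, excitation 470-495, emission 515-575 nm · System – RD-HGA16 (CHO) cells co-expressing Gα16 and hTAAR1 · Incubation – 17-24 h seeding, 75 min 37 °C dye, 30 min RT · Compound dosing – 3 µM single concentration · Repeats – no replicates (n 1)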
OX1R antag-1: human HCRTR1 antagonism. CHO/OX1R cells, Fluo-8 calcium fluorescence, orexin A. inhibition, % at 5 µM. actives 0.43% (n = 330,000);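 active means inhibition above its plate's threshold, mean inhibition of all tested compounds on the plate plus 3 SD, cut at about 37% in these data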;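 further: 0% = orexin A challenge wells and 100% = SB-334867-A antagonist wells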
OX1R antag-2: OX1R (human) antagonism; O43613; OX1R-expressing cells, FRET antagonist read-out; inhibition, % at 6.6 µM; actives 1.8% (n = 330,000); in the data active means inhibition mostly above about 38%, no sharp cut-off; inactive means mostly below about 40%;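 further: 0% = agonist challenge alone and 100% = reference antagonist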
TAAR1 antagonist: human TAAR1 antagonism; Q96RJ0; CHO RD-HGA16 TAAR1, Fluo-8 calcium fluorescence, antagonist; inhibition, % at 3 µM; actives 1.5% (n = 360,000); AID 624466;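 active means inhibition above a per-plate cutoff, the mean inhibition of test compounds on that plate plus 3 SD, cut at about 49% in these data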;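 further: 0% = DMSO plus EC80 beta-PEA response and 100% = DMSO alone without agonist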
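Material: CHO RD-HGA16 cells bearing hTAAR1; compound dosing: one-point dosing, 3 µM nominal final; schedule: dye loading 75 min at 37 °C, then 30 min room temperature; measured by: calcium fluorescence with Fluo-8; control set: vehicle and agonist controls; replication: n of 1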
An asterisk follows results filed as active. Compounds with a hit are over-represented: about 4% of the library has one in this group of screens.

What do the screens show for `Cc1cccc(OCC(=O)Nc2ccc(C(=O)NCC(C)C)cc2)c1`?
CHO parental Ca: -14; TAAR1 ag: -1; OX1R antag-1: -19; OX1R antag-2: 19; TAAR1 antagonist: -15

What do the screens show for `COc1cc(OC)cc(C(=O)N[C@H](C(=O)NCc2ccccc2)C(C)C)c1`?
CHO parental Ca: -26; TAAR1 ag: 0; OX1R antag-1: -27; OX1R antag-2: 7; TAAR1 antagonist: -1

What do the screens show for `CS(=O)(=O)N1CCc2cc(-c3csc(NC(=O)Cc4cccs4)n3)ccc21`?
CHO parental Ca: 1; TAAR1 ag: 14; OX1R antag-1: 0; OX1R antag-2: 17; TAAR1 antagonist: 50*

What do the screens show for `N#Cc1cccc(NC(=O)COC(=O)c2cc(S(=O)(=O)Nc3ccccc3Cl)ccc2O)c1`?
CHO parental Ca: 4; TAAR1 ag: 8; OX1R antag-1: 15; OX1R antag-2: 38*; TAAR1 antagonist: 28

Results for CC(C)CC1C(=O)N(Cc2cn(CCC3OCCO3)nn2)CCS(=O)(=O)N1Cc1ccc(-c2ccccc2)cc1 (stereo not drawn) ?
TAAR1 ag: 11; TAAR1 antagonist: 32

How did Cc1c(C(=O)Nc2ccc(F)cc2)oc2ccc(S(=O)(=O)N3CCCC3)cc12 do in these assays?
CHO parental Ca: -10; TAAR1 ag: 2; OX1R antag-1: -22; OX1R antag-2: 2; TAAR1 antagonist: 15

How did CN1CCN(c2ccc(C(=O)NC3CCCCC3)cc2[N+](=O)[O-])CC1 do in these assays?
CHO parental Ca: -18; TAAR1 ag: 5; OX1R antag-1: -21; OX1R antag-2: 12; TAAR1 antagonist: -6

What do the screens show for `O=C(Nc1ccc(Cl)cc1)Nc1csc([N+](=O)[O-])c1`?
CHO parental Ca: 65*; TAAR1 ag: 14; OX1R antag-1: 65*; OX1R antag-2: 83*; TAAR1 antagonist: 20

What do the screens show for `CC(=O)Nc1ccc(OCCCN2CCC(C(O)(c3ccccc3)c3ccccc3)CC2)cc1`?
TAAR1 ag: 3; TAAR1 antagonist: 0

What do the screens show for `COc1ccc(C(=O)NCC2OCCc3ccccc32)cc1OC` (stereo not drawn)?
CHO parental Ca: -9; TAAR1 ag: 6; OX1R antag-1: -14; OX1R antag-2: 15; TAAR1 antagonist: 2

What do the screens show for `COc1ccccc1N1N=C(c2ccc([N+](=O)[O-])cc2)CC1c1ccccc1` (stereo not drawn)?
CHO parental Ca: 55*; TAAR1 ag: 23; OX1R antag-1: 58*; OX1R antag-2: 7; TAAR1 antagonist: 25

Results for CCOC(=O)c1cc2cc3ccccc3cc2[nH]1 ?
CHO parental Ca: 6; TAAR1 ag: 16; OX1R antag-1: -8; OX1R antag-2: 38*; TAAR1 antagonist: -5

Results for CC(C)/C=C1\CC/C(=C\c2ccc(N(C)C)cc2)C1=O ?
CHO parental Ca: 53*; TAAR1 ag: 57*; OX1R antag-1: 66*; OX1R antag-2: 11; TAAR1 antagonist: 72*

What do the screens show for `COC(=O)[C@]12C[C@H](CC(=O)NCc3cccc4ccccc34)C(=O)N(Cc3ccc4c(c3)OCO4)C1=C[C@H](COCc1ccccc1)O[C@@H]2C`?
TAAR1 ag: 1; TAAR1 antagonist: -19

Results for O=NN(CCc1ccncc1)c1ccc(OCc2ccccc2)cc1 ?
CHO parental Ca: 62*; TAAR1 ag: 2; OX1R antag-1: 38*; OX1R antag-2: 53; TAAR1 antagonist: 26

How did COc1ccc(C)cc1NC(=S)NNC(=O)c1c(Br)cnn1C do in these assays?
CHO parental Ca: -8; TAAR1 ag: 32; OX1R antag-1: -7; OX1R antag-2: 7; TAAR1 antagonist: 6

How did NC(Cc1ccc(Cl)cc1)c1csc(NC(=O)NCC2CCCCC2)n1 (stereo not drawn) do in these assays?
TAAR1 ag: 46*; TAAR1 antagonist: 37

What do the screens show for `N#CCCN1CCN(C2=NC(=O)/C(=C\c3cccs3)S2)CC1`?
CHO parental Ca: 11; TAAR1 ag: 6; OX1R antag-1: -5; OX1R antag-2: 42*; TAAR1 antagonist: 5

How did Cc1c(Cl)c([N+](=O)[O-])nn1CC(=O)N1CCc2ccccc2C1 do in these assays?
CHO parental Ca: -3; TAAR1 ag: 23; OX1R antag-1: -22; OX1R antag-2: 55; TAAR1 antagonist: -11

Results for O=C1CSC(=Nc2cccc([N+](=O)[O-])c2)N1 ?
CHO parental Ca: 8; TAAR1 ag: 1; OX1R antag-1: -22; OX1R antag-2: 10; TAAR1 antagonist: 0

Results for COc1ccc(NC(=S)Nc2ccc3nc(C)c(C)nc3c2)cc1 ?
CHO parental Ca: -11; TAAR1 ag: 0; OX1R antag-1: -18; OX1R antag-2: 30; TAAR1 antagonist: 19

What do the screens show for `O=[N+]([O-])c1ccccc1Nc1nc(-c2cccnc2)cs1`?
CHO parental Ca: -17; TAAR1 ag: 4; OX1R antag-1: 0; OX1R antag-2: 60*; TAAR1 antagonist: 4

Results for O=C(CSc1nc(=O)n2ccccc2n1)Nc1ccc2c(c1)OCO2 ?
CHO parental Ca: 2; TAAR1 ag: 3; OX1R antag-1: -2; OX1R antag-2: 8; TAAR1 antagonist: -21

What do the screens show for `O=C(Nc1ccccc1C(=O)N1CCCCCC1)c1cccc([N+](=O)[O-])c1`?
CHO parental Ca: -30; TAAR1 ag: 2; OX1R antag-1: -8; OX1R antag-2: 53*; TAAR1 antagonist: -13

What do the screens show for `Clc1ccc(-c2cc(C3CCNCC3)[nH]n2)cc1`?
CHO parental Ca: -17; TAAR1 ag: 4; OX1R antag-1: -8; OX1R antag-2: 18; TAAR1 antagonist: 18

How did COC(=O)[C@@]12C[C@@H](CC(=O)NCCc3ccccc3OC)C(=O)N(Cc3ccccc3)C1=CCC(C)(C)C2 do in these assays?
TAAR1 ag: 11; TAAR1 antagonist: -15

Results for COc1cc(CNc2ccc3[nH]c(=O)[nH]c3c2)ccc1OCC(=O)NC(C)(C)C ?
CHO parental Ca: 99*; TAAR1 ag: 5; OX1R antag-1: -15; OX1R antag-2: 28; TAAR1 antagonist: -2

Results for CC(=O)c1ccc(Nc2nc(-c3ccccc3)nc3ccccc23)cc1 ?
TAAR1 ag: 3; TAAR1 antagonist: 24

How did CCCN(CC(=O)Nc1ccccc1OC)C(=O)Cn1[nH]c(=O)c2ccccc2c1=O do in these assays?
CHO parental Ca: -22; TAAR1 ag: 4; OX1R antag-1: -22; OX1R antag-2: 7; TAAR1 antagonist: -5

How did CCOC(=O)c1cc(C(=O)OCC)c(=O)[nH]c1SCc1ccccc1 do in these assays?
CHO parental Ca: -13; TAAR1 ag: 41*; OX1R antag-1: -19; OX1R antag-2: -2; TAAR1 antagonist: -27

How did Cc1ccc(S(=O)(=O)NCc2ccncc2)c(C)c1C do in these assays?
CHO parental Ca: 41*; TAAR1 ag: 4; OX1R antag-1: 3; OX1R antag-2: 31; TAAR1 antagonist: 4

Results for CC1Cc2cc(/C=C3/SC(=S)NC3=O)ccc2O1 (stereo not drawn) ?
CHO parental Ca: -1; TAAR1 ag: -4; OX1R antag-1: -1; OX1R antag-2: 37; TAAR1 antagonist: -8
